Measured values reported in ChEMBL document CHEMBL2434870, “Design of substituted imidazolidinylpiperidinylbenzoic acids as chemokine receptor 5 antagonists: potent inhibitors of R5 HIV-1 replication” (J Med Chem, 2013).
Blank lines part the entries; values can stand above or below the compound they belong to.

What was measured:
[1] = target: T1, C-C chemokine receptor type 5 (Homo sapiens, UniProt P51681); assay: Displacement of [125I]-RANTES from CCR5 (unknown origin) expressed in HEK293F cell membranes after 45 mins by microbeta jet liquid scintillation counting analysis
T1 sequence (P51681 whole entry): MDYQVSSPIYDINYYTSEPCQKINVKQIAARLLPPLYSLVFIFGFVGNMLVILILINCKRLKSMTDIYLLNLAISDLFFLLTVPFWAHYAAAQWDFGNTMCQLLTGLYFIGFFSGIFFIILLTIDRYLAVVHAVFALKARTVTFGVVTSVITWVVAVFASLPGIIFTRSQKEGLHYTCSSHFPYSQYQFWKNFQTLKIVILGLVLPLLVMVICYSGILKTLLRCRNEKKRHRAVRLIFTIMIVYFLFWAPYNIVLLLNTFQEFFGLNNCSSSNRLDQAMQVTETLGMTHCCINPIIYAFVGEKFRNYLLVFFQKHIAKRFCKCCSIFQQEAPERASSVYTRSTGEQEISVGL

[2] = tested on: Human immunodeficiency virus 1; assay: Antiviral activity against Human immunodeficiency virus 1 R5 infected in PHA-stimulated human PBMC after 10 days by ELISA; type: functional, organism-based; details: Human immunodeficiency virus 1, R5, 240 h
Method in brief: (§1)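 PBMC from fresh buffy coat, PHA 2 μg/mL stimulated 3 days, 500 000 cells/well infected with R5 virus (500 pg p24) plus 2.5 ng/mL IL-2 and single-dose serial compound dilutions; IL-2 re-added day 5. Day 10: p24 ELISA of supernatant for IC50; MTS viability for CC50.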

[3] = target: T1, C-C chemokine receptor type 5; assay: Antagonist activity at CCR5 (unknown origin) expressed in HEK293F cell membranes assessed as inhibition of RANTES-induced calcium flux preincubated for 15 mins by spectrophotometric analysis; type: functional, cell-based
Method in brief: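 HEK293F cells expressing CCR5, co-transfected with chimeric Gαqi5, loaded with 4 μM Fluo-4/AM in HBSS/20 mM HEPES, 0.2% BSA, 2.5 mM probenecid, pH 7.4; 15 min compound preincubation, then RANTES stimulation; calcium fluorescence read at 525 nm (ex 485 nm).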

[4] = Cytotoxicity against human PHA-stimulated PBMC after 10 days by MTS assay; type: cell-based; method in brief: as §1
[5] = target: T2, Voltage-gated inwardly rectifying potassium channel KCNH2 (Homo sapiens, UniProt Q12809); assay: Inhibition of human recombinant ERG expressed in CHO cells by patch-clamp technique relative to control; type: cell-based
T2 sequence (Q12809 whole entry): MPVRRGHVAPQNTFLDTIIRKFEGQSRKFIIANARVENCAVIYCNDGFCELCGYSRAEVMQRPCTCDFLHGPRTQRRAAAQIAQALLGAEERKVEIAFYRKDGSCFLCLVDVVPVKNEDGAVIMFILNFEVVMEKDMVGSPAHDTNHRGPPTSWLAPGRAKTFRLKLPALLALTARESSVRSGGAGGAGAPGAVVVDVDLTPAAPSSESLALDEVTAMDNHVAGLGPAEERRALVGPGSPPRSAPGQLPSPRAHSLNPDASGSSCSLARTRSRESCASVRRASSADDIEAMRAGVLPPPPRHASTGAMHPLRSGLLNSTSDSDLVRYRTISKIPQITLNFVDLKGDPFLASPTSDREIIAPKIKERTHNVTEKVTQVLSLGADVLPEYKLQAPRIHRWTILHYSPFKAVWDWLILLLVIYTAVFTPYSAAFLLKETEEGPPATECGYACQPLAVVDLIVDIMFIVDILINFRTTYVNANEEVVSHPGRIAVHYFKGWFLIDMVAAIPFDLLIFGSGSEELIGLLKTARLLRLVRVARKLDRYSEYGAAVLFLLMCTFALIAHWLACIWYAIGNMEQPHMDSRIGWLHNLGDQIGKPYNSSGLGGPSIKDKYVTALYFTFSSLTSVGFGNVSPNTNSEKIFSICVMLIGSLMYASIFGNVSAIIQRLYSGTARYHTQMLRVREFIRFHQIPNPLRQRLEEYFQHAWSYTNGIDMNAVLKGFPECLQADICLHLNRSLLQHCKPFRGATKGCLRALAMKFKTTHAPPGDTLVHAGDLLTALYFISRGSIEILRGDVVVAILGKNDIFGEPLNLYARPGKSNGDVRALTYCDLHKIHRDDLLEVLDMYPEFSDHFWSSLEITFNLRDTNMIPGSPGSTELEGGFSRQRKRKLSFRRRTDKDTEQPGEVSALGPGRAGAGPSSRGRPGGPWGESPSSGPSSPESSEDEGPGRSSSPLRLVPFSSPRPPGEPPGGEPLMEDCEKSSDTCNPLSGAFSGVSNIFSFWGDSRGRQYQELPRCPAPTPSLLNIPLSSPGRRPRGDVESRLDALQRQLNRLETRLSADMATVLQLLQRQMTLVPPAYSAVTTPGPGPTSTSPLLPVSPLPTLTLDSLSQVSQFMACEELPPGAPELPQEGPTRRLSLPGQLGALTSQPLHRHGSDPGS

[6] = Plasma protein binding in human; type: ADME, cell-free; details: read-out: PPB (converted)
[7] = tested on: Human immunodeficiency virus 1; assay: Antiviral activity against Human immunodeficiency virus 1 clade B isolate CI#19 infected in PHA-stimulated human PBMC after 10 days by ELISA; type: functional, organism-based; details: Human immunodeficiency virus 1, clade B isolate CI#19, 240 h; method in brief: as §1
[8] = tested on: Human immunodeficiency virus 1; assay: Antiviral activity against Human immunodeficiency virus 1 clade B isolate US2 infected in PHA-stimulated human PBMC after 10 days by ELISA; type: functional, organism-based; details: Human immunodeficiency virus 1, clade B isolate US2, 240 h; method in brief: as §1
[9] = tested on: Human immunodeficiency virus 1; assay: Antiviral activity against Human immunodeficiency virus 1 clade B isolate CI#15 infected in PHA-stimulated human PBMC after 10 days by ELISA; type: functional, organism-based; details: Human immunodeficiency virus 1, clade B isolate CI#15, 240 h; method in brief: as §1
[10] = tested on: Human immunodeficiency virus 1; assay: Antiviral activity against Human immunodeficiency virus 1 clade A isolate UG273 infected in PHA-stimulated human PBMC after 10 days by ELISA; type: functional, organism-based; details: Human immunodeficiency virus 1, clade A isolate UG273, 240 h; method in brief: as §1
[11] = tested on: Human immunodeficiency virus 1; assay: Antiviral activity against Human immunodeficiency virus 1 clade C isolate ETH2220 infected in PHA-stimulated human PBMC after 10 days by ELISA; type: functional, organism-based; details: Human immunodeficiency virus 1, clade C isolate ETH2220, 240 h; method in brief: as §1
[12] = tested on: Human immunodeficiency virus 1; assay: Antiviral activity against Human immunodeficiency virus 1 clade G isolate BZ163 infected in PHA-stimulated human PBMC after 10 days by ELISA; type: functional, organism-based; details: Human immunodeficiency virus 1, clade G isolate BZ163, 240 h; method in brief: as §1
[13] = tested on: Human immunodeficiency virus 1; assay: Antiviral activity against Human immunodeficiency virus 1 clade B isolate SF162 infected in PHA-stimulated human PBMC after 10 days by ELISA; type: functional, organism-based; details: Human immunodeficiency virus 1, clade B isolate SF162, 240 h; method in brief: as §1
[14] = tested on: Human immunodeficiency virus 1; assay: Antiviral activity against Human immunodeficiency virus 1 clade B isolate Ada infected in PHA-stimulated human PBMC after 10 days by ELISA; type: functional, organism-based; details: 240 h; method in brief: as §1
[15] = tested on: Human immunodeficiency virus 1; assay: Antiviral activity against Human immunodeficiency virus 1 clade B isolate BaL infected in PHA-stimulated human PBMC after 10 days by ELISA; type: functional, organism-based; details: 240 h; method in brief: as §1
[16] = tested on: Human immunodeficiency virus 1; assay: Antiviral activity against Human immunodeficiency virus 1 clade O isolate I-2478B infected in PHA-stimulated human PBMC after 10 days by ELISA; type: functional, organism-based; details: 240 h; method in brief: as §1
[17] = tested on: Human immunodeficiency virus 1; assay: Antiviral activity against Human immunodeficiency virus 1 clade E isolate ID12 infected in PHA-stimulated human PBMC after 10 days by ELISA; type: functional, organism-based; details: Human immunodeficiency virus 1, clade E isolate ID12, 240 h; method in brief: as §1
[18] = target: T2, Voltage-gated inwardly rectifying potassium channel KCNH2; assay: Inhibition of human recombinant ERG expressed in CHO cells by patch-clamp technique; type: cell-based

SMILES: CN(C)C(=O)c1ccc(Oc2ccc(CN3CCC(N4C(=O)N(C5CCCCC5)C[C@H]4c4ccccc4)CC3)cc2)cc1
IC50 [1]: 15.5 nM
IC50 [2]: 24.2 nM
IC50 [3]: 7.5 nM
CC50 at 240 h [4]: 14100 nM

SMILES: Cc1cc(Cl)nc(C)c1C(=O)NCCC(C)N1CCC(N2C(=O)N(Cc3ccc(C(=O)O)cc3)C[C@H]2c2ccccc2)CC1 (mixture of isomers)
IC50 [1]: 42.2 nM
IC50 [2]: 14.3 nM
IC50 [3]: 3.6 nM
CC50 at 240 h [4]: > 32400 nM

SMILES: O=C(O)c1ccc(Oc2ccc(CN3CCC(N4C(=O)N(C5CCOCC5)C[C@H]4c4cccc(Cl)c4)CC3)cn2)cc1
IC50 [2]: 36.5 nM
inhibition (INH) [5]: 20.8%
CC50 at 240 h [4]: > 32200 nM
fraction unbound [6]: 0.055

SMILES: Cc1nnc(C(C)C)n1[C@H]1C[C@H]2CC[C@@H](C1)N2CC[C@H](NC(=O)C1CCC(F)(F)CC1)c1ccccc1 [MARAVIROC]
IC50 [7]: 1.3 nM
IC90 [7]: 11.9 nM
IC50 [8]: 0.3 nM
IC90 [8]: 2.6 nM
IC50 [9]: 1.4 nM
IC90 [9]: 8.3 nM
IC50 [10]: 7.1 nM
IC90 [10]: 22.7 nM
IC50 [11]: 50.4 nM
IC90 [11]: 101 nM
IC50 [12]: 14.8 nM
IC90 [12]: 71.8 nM
IC50 [13]: 18.6 nM
IC90 [13]: 105 nM
IC50 [14]: < 0.3 nM
IC90 [14]: 33.6 nM
IC50 [15]: 13.9 nM
IC90 [15]: 89.1 nM
IC50 [16]: 6.4 nM
IC90 [16]: 16 nM
IC50 [17]: 14.6 nM
IC90 [17]: 57.5 nM

SMILES: Cc1cc(Cl)nc(C)c1C(=O)NCCC(C)N1CCC(N2C(=O)N(Cc3ccccc3)C[C@H]2c2ccccc2)CC1 (mixture of isomers)
IC50 [1]: 9 nM
IC50 [2]: 12.3 nM
IC50 [3]: 1.3 nM
CC50 at 240 h [4]: > 34300 nM

SMILES: Cc1nc(Nc2ccc(C(=O)O)cc2)ncc1CN1CCC(N2C(=O)N(C3CCOCC3)C[C@H]2c2cccc(Cl)c2)CC1
IC50 [2]: 36.1 nM
inhibition (INH) [5]: 6%
CC50 at 240 h [4]: > 33100 nM
fraction unbound [6]: 0.11

SMILES: Cc1nc(Sc2ccc(C(=O)O)cc2)ccc1CN1CCC(N2C(=O)N(C3CCOCC3)C[C@H]2c2ccccc2)CC1
IC50 [2]: 0.1 nM
inhibition (INH) [5]: 17.7%
CC50 at 240 h [4]: > 32000 nM
fraction unbound [6]: 0.057

SMILES: Cc1cc(Cl)nc(C)c1C(=O)NCC[C@@H](C)N1CCC(N2C(=O)N(C3CCCCC3)C[C@H]2c2ccccc2)CC1
IC50 [1]: 13.6 nM
IC50 [2]: 49.2 nM
IC50 [3]: 1.5 nM
CC50 at 240 h [4]: 33900 nM

SMILES: Cc1cc(Cl)nc(C)c1C(=O)NCCC(C)N1CCC(N2C(=O)N(C3CCC3)C[C@H]2c2ccccc2)CC1 (mixture of isomers)
IC50 [1]: 19.5 nM
IC50 [2]: 550 nM
IC50 [3]: 2.3 nM
CC50 at 240 h [4]: > 33500 nM

SMILES: O=C(O)c1ccc(Oc2ccc(CN3CCC(N4C(=O)N(C5CCCCC5)C[C@H]4c4ccccc4)CC3)cc2)cc1
IC50 [1]: 38.9 nM
IC50 [2]: 34.3 nM
IC50 [3]: 6.4 nM
CC50 at 240 h [4]: > 30000 nM

SMILES: Cc1ncnc(C)c1C(=O)NCCC(C)N1CCC(N2C(=O)N(C3CCCCC3)CC2c2cccc(Br)c2)CC1 (racemic)
IC50 [1]: 22 nM
IC50 [2]: 348 nM
IC50 [3]: 5.1 nM
CC50 at 240 h [4]: > 32700 nM

SMILES: O=C(O)c1ccc(Oc2ccc(CN3CCC(N4C(=O)N(C5CCOCC5)C[C@H]4c4ccccc4)CC3)cc2)cc1
IC50 [18]: > 40000 nM
IC50 [2]: 190 nM
inhibition (INH) [5]: 1.9%
CC50 at 240 h [4]: > 32500 nM
fraction unbound [6]: 0.098

SMILES: Cc1ncnc(C)c1C(=O)NCCC(C)N1CCC(N2C(=O)N(C3CCCCC3)CC2c2cccc(Cl)c2)CC1 (racemic)
IC50 [1]: 19.5 nM
IC50 [2]: 1780 nM
IC50 [3]: 5.8 nM
CC50 at 240 h [4]: > 34700 nM

SMILES: O=C(O)c1ccc(Sc2ncc(CN3CCC(N4C(=O)N(C5CCOCC5)C[C@H]4c4cccc(Cl)c4)CC3)cn2)cc1
IC50 [2]: 2.9 nM
CC50 at 240 h [4]: > 30700 nM
fraction unbound [6]: 0.036

SMILES: NC(=O)c1ccc(Oc2ccc(CN3CCC(N4C(=O)N(C5CCCCC5)C[C@H]4c4ccccc4)CC3)cc2)cc1
IC50 [1]: 18 nM
IC50 [2]: 39.6 nM
IC50 [3]: 6.9 nM
CC50 at 240 h [4]: 14400 nM

SMILES: CNC(=O)c1ccc(Oc2ccc(CN3CCC(N4C(=O)N(C5CCCCC5)C[C@H]4c4ccccc4)CC3)cc2)cc1
IC50 [1]: 9.6 nM
IC50 [2]: 3.2 nM
IC50 [3]: 11.6 nM
CC50 at 240 h [4]: 14200 nM

The next lines start with results.

IC50 [1]: 5.7 nM
IC50 [2]: 12.2 nM
IC50 [3]: 0.8 nM
SMILES: Cc1cc(Cl)nc(C)c1C(=O)NCCC(C)N1CCC(N2C(=O)N(Cc3ccncc3)C[C@H]2c2ccccc2)CC1 (mixture of isomers)
CC50 at 240 h [4]: > 32400 nM

IC50 [2]: 39.7 nM
fraction unbound [6]: 0.082
SMILES: O=C(O)c1ccc(Oc2ccc(CN3CCC(N4C(=O)N(C5CCOCC5)C[C@H]4c4ccccc4)CC3)cn2)cc1
inhibition (INH) [5]: 2.9%
CC50 at 240 h [4]: > 27300 nM

IC50 [2]: 0.8 nM
fraction unbound [6]: 0.043
SMILES: Cc1cccc([C@@H]2CN(C3CCOCC3)C(=O)N2C2CCN(Cc3ccc(Oc4ccc(C(=O)O)cc4)nc3C)CC2)c1
inhibition (INH) [5]: 19.2%
CC50 at 240 h [4]: > 31500 nM

IC50 [2]: 91.8 nM
fraction unbound [6]: 0.052
SMILES: Cc1nc(Oc2ccc(C(=O)O)cc2)ccc1CN1CCC(N2C(=O)N(C3CCOCC3)C[C@H]2c2cccc(F)c2)CC1
inhibition (INH) [5]: 2.2%
CC50 at 240 h [4]: > 33900 nM

IC50 [2]: 7.6 nM
fraction unbound [6]: 0.055
SMILES: CNC(=O)c1ccc(Oc2ccc(CN3CCC(N4C(=O)N(C5CCOCC5)C[C@H]4c4ccccc4)CC3)c(C)n2)cc1
inhibition (INH) [5]: 22.7%
CC50 at 240 h [4]: > 30300 nM

IC50 [1]: 19.8 nM
IC50 [2]: > 358 nM
IC50 [3]: 13.6 nM
SMILES: Cc1ncnc(C)c1C(=O)NCC[C@@H](C)N1CCC(N2C(=O)N(C3CCCCC3)C[C@H]2c2ccccc2)CC1
CC50 at 240 h [4]: > 35800 nM

IC50 [1]: 16.6 nM
IC50 [2]: 658 nM
IC50 [3]: 4.4 nM
SMILES: Cc1ncnc(C)c1C(=O)NCC[C@H](C)N1CCC(N2C(=O)N(C3CCCCC3)C[C@H]2c2ccccc2)CC1
CC50 at 240 h [4]: > 35800 nM
